What all share (type): cell-based
The target of assay [1] is T1, Retinoic acid receptor RXR-beta (Homo sapiens) (UniProt P28702).
T1 sequence (whole entry): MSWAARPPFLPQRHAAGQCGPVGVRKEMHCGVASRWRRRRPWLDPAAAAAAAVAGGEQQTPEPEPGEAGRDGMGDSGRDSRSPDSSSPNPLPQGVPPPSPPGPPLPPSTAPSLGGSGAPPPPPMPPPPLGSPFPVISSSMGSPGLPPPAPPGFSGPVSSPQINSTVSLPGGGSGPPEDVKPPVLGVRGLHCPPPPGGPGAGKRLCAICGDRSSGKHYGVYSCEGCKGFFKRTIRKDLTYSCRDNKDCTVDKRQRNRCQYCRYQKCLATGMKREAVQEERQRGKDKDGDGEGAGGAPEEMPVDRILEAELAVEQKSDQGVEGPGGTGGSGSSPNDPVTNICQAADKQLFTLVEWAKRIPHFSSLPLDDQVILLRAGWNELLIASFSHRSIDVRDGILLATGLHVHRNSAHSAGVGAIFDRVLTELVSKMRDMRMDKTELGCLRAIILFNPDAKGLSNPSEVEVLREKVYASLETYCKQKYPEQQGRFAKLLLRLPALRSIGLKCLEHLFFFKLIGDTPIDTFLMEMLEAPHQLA
The assay can be described thus: Transactivation of human Gal4-fused RXRbeta LBD expressed in HEK293T cells after 12 to 14 hrs by dual-glo luciferase assay relative to bexarotene.

Assay [2] has as its target T2, Retinoic acid receptor RXR-alpha (Homo sapiens) (UniProt P19793).
T2 sequence (whole entry): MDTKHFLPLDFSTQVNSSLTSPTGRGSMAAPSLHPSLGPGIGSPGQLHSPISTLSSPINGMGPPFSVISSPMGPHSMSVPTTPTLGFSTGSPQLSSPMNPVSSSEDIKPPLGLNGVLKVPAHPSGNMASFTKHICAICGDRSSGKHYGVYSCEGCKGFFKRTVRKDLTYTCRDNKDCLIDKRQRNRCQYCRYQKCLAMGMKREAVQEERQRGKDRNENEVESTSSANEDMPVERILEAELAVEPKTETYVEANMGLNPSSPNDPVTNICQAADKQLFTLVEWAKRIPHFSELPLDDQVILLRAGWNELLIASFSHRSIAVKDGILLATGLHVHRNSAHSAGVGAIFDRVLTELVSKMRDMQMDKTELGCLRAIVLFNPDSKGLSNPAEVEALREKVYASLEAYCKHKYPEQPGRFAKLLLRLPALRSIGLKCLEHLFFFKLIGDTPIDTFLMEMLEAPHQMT
As to the kind of experiment: Transactivation of human Gal4-fused RXRalpha LBD expressed in HEK293T cells at 30 uM after 12 to 14 hrs by dual-glo luciferase assay. A digest of the protocol:
(§1)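 Single-concentration selectivity profiling in Gal4-hybrid reporter gene assays in HEK293T cells. Each nuclear receptor construct (RAR, PPAR, LXR, FXR, CAR, VDR, PXR, RXR) was tested at 30 μM.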

For assay [3], the target named is T3, Retinoic acid receptor beta (Homo sapiens) (UniProt P10826).
T3 sequence (whole entry): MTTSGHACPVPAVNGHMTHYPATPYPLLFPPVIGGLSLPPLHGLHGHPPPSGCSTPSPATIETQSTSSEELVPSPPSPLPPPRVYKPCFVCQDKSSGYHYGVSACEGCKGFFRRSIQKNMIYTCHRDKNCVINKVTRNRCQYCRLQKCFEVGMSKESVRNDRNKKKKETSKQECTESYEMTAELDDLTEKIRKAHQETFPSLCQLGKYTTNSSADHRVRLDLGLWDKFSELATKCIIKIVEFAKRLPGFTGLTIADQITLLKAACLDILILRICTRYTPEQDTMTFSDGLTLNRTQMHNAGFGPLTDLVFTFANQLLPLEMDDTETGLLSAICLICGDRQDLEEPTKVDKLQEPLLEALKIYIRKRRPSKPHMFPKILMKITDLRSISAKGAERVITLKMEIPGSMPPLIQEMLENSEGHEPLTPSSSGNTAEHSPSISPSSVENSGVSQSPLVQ
As to the kind of experiment: Transactivation of human Gal4-fused RARbeta LBD expressed in HEK293T cells at 30 uM after 12 to 14 hrs by dual-glo luciferase assay. A digest of the protocol:
as §1

The target in assay [4] is T4, Vitamin D3 receptor (Homo sapiens) (UniProt P11473).
T4 sequence (whole entry): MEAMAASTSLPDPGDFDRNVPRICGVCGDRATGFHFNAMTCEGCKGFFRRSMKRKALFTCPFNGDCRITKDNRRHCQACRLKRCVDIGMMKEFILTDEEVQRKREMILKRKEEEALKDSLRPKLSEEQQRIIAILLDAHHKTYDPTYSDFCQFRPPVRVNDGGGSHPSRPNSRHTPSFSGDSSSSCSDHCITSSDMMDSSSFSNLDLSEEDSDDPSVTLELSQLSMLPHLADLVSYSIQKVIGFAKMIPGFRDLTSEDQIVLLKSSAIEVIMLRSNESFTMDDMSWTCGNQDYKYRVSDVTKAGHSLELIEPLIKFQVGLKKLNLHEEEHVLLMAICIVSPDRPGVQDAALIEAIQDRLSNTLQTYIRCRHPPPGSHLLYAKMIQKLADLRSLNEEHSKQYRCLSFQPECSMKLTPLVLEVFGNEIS
The assay can be described thus: Transactivation of human Gal4-fused VDR LBD expressed in HEK293T cells at 30 uM after 12 to 14 hrs by dual-glo luciferase assay. A digest of the protocol:
as §1

The target of assay [5] is T5, Retinoic acid receptor RXR-gamma (Homo sapiens) (UniProt P48443).
T5 sequence (whole entry): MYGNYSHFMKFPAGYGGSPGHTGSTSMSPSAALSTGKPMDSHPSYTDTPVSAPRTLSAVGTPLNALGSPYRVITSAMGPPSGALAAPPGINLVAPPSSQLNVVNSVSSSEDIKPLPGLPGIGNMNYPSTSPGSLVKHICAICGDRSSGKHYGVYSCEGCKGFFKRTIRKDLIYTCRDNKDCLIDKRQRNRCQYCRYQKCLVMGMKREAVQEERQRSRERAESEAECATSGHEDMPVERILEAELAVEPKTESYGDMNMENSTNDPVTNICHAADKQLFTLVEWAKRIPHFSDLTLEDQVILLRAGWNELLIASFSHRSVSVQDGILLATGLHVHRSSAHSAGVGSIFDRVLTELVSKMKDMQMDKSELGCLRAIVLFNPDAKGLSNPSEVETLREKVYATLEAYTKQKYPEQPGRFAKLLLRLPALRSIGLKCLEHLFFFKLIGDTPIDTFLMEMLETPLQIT
As to the kind of experiment: Transactivation of human Gal4-fused RXRgamma LBD expressed in HEK293T cells after 12 to 14 hrs by dual-glo luciferase assay relative to bexarotene.

For assay [6], the target named is T2, Retinoic acid receptor RXR-alpha (Homo sapiens). As to the kind of experiment: Transactivation of human Gal4-fused RXRalpha LBD expressed in HEK293T cells after 12 to 14 hrs by dual-glo luciferase assay relative to bexarotene.

Calls of active or inactive are those of the source. No cut-off for these calls is given here.

With `CC1=C2[C@H](/C=C(\C)C(=O)O)CC[C@@H](C)[C@H]2CC1` [VALERENIC ACID], the fold change (FC) in assay [1] was 69; in assay [5] it was 4; in assay [6], 9. Further, the result in assay [2] was Active. In addition, the result in assay [3] and in assay [4] was inactive.

The values are drawn from ChEMBL document CHEMBL4145619, “Computer-Assisted Discovery of Retinoid X Receptor Modulating Natural Products and Isofunctional Mimetics” (J Med Chem, 2018).
